Test results published in PubChem BioAssay.
Calls of active or inactive are those of the source.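 How the source made its calls, unless noted: active means viability loss from added drug above about 55%, and viability with drug at most 40%, in both replicates (limit read from the data, passing the limit was not always enough); inconclusive means both conditions met in only one replicate; inactive means neither replicate meets both conditions.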

Assays:
[1] = Her2 expression decrease, cell viability multiplex – SKBR3 breast tumor cells, AlphaScreen, ATP viability, primary screen (AID 461;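 active means Her2 level under about 52% in both replicate screens, with viability over 70% of control, limit read from the data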;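 on Her2 level: lower value means less Her2 protein in the cells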;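 on viability: percent of carrier control wells set as 100% viability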); details: SKBR3 Her2 protein level, 18-24 h, measured here: SKBR3 viability, ATP luminescence, at 10 µM
[2] = target: Receptor tyrosine-protein kinase erbB-2 (Homo sapiens) (UniProt P04626); experiment: as above; details: 18-24 h, at 10 µM, stronger effect = lower value
[3] = reduced viability of SK-BR-3 breast cancer cells – cell-based, 24 h, human, pilot screen (AID 572;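 active means viability at or below 10% of carrier control in both of two separate runs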;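 further: compound exposure lasted between 18 and 24 h rather than exactly 24 h; 100% = carrier-treated control wells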); details: SK-BR-3 viability, CellTiter-Glo luminescence, at 10 µM, stronger effect = lower value
[4] = HUVEC growth inhibition – cell-based, human, primary screen (AID 575;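 active means viability at or below 30% in both replicate assays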;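 further: 100% = median of untreated cell wells with 0.1% DMSO on each plate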); details: HUVEC proliferation, CellTiter-Glo luminescence, 72 h; at 10 µM; stronger effect = lower value
In short: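 Assay system: primary human umbilical vein endothelial cells / Buffer or medium: endothelial basal medium with 2% FBS plus growth supplements / Compound dosing: one dose, 10 µM final, 0.1% DMSO / Timing: 72 h treatment at 37 °C / Signal: CTG luminescence / Benchmarks: 32 DMSO-only cell-control wells (high), 32 MePR drug-control wells (low) per plate / Plate: collagen-coated 384-well format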

[5] = H69AR cell proliferation blockers – human, duplicate replicates, primary screen (AID 580;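 active means viability at or under a set limit in both replicates, limit being median viability minus 3 SD, cut at about 48% in these data, passing the limit was not always enough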;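 further: 100% = mean luminescence of untreated wells and 0% = no signal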); details: H69AR lung tumor cells viability, ATP luminescence, 72 h; at 10 µM; stronger effect = lower value
[6] = MRP1 drug-resistance reversers in H69AR cells – cell-based, doxorubicin co-treatment, pilot screen (AID 601); details: CellTiter-Glo, 72 h, at 10 µM; for differential viability (reversal): stronger effect = higher value
[7] = yeast transport mutant growth inhibition pilot in 384-well plates, post-Golgi transport modulator project (AID 636; in the data active means inhibition above about 31%); details: absorbance 615 nm, about 18 h, stronger effect = higher value
[8] = growth suppression of yeast trafficking mutant, preliminary HTS, modulators of trafficking downstream of Golgi apparatus project, 1536-format plate, OD 615 nm (AID 637; in the data active means inhibition above about 30%); details: yeast transport mutant growth, absorbance 615 nm, 18 h; stronger effect = higher value
[9] = H69AR cells + 2 uM doxorubicin, measured here: viability with 2 uM doxorubicin, stronger effect = lower value
[10] = H69AR cells, compound alone cytotoxicity

Chain of Receptor tyrosine-protein kinase erbB-2 (Homo sapiens) (P04626 whole entry, looked up): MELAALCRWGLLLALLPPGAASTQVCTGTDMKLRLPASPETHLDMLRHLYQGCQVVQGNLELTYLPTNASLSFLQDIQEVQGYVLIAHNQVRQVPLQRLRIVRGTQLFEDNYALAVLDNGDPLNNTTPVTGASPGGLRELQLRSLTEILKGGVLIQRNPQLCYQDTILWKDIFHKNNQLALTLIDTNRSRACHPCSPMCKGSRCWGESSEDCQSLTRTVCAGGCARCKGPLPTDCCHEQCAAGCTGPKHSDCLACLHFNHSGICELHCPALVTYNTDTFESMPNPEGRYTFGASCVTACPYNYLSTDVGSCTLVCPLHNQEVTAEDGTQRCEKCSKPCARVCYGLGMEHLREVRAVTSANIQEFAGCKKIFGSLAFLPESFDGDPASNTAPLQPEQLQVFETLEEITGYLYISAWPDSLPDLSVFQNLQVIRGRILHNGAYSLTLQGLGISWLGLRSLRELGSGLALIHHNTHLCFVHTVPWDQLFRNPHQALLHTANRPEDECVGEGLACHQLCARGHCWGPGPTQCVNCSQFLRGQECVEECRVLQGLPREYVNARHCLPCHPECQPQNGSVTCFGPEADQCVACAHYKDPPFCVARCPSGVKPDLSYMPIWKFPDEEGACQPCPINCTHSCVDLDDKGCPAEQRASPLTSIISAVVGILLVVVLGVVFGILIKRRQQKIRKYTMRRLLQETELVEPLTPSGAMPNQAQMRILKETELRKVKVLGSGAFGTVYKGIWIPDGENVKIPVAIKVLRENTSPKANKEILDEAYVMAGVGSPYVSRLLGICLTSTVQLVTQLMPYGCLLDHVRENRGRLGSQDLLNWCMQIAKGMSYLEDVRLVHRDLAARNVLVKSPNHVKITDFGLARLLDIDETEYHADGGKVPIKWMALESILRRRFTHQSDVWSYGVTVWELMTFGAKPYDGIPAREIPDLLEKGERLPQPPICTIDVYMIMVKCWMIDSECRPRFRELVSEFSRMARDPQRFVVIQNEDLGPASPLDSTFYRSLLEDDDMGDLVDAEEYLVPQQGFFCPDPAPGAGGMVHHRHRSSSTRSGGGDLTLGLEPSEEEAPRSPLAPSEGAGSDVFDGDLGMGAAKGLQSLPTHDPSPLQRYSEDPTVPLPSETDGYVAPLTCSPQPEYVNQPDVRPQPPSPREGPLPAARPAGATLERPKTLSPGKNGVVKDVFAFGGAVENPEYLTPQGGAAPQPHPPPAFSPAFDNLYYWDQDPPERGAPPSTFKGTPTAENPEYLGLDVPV

Compound	viability [1] [%]	Her2 level [2]	viability [3]	viability [4]	viability [5]	differential viability (reversal) ([6]; H69AR cells + 2 uM doxorubicin)	viability [6, 9] [%]	viability [6, 10] [%]	inhibition [7]	inhibition [8]
O=C(O)C1C2C=CC(O2)C1C(=O)NCc1ccc(Cl)cc1 (stereo not given)	107	94.5% (inactive)	107% (inactive)	105% (inactive)	104% (inactive)	7.33% (inactive)	96.6	104	-5.87% (inactive)	2.58% (inactive)
O=C(Nc1ccc2c(c1)OCCO2)c1ccco1	83	106% (inactive)	83% (inactive)	78.7% (inactive)	86.5% (inactive)	6.8% (inactive)	79.7	86.5	2.47% (inactive)	-5.08% (inactive)
CCOc1cc(C2C(C#N)=C(N)OC(C)=C2C(C)=O)cc(Br)c1O (stereo not given)	114	91% (inactive)	114% (inactive)	120% (inactive)	90.3% (inactive)	6.05% (inactive)	84.2	90.3	-5.95% (inactive)	-6.83% (inactive)
CCc1nnc(NC(=O)C2CC(=O)N(Cc3ccco3)C2)s1 (stereo not given)	107	95% (inactive)	107% (inactive)	111% (inactive)	98.4% (inactive)	4% (inactive)	94.4	98.4	-2.93% (inactive)	2.1% (inactive)
N#CC1=C(N)SC(N)=C(C#N)C1CCc1ccccc1	79.5	77.5% (inactive)	79.5% (inactive)	44.8% (inactive)	23.3% (active)	-8.65% (inactive)	31.9	23.3	-2.11% (inactive)	-0.36% (inactive)
CCOc1ccccc1NC(=O)C1CCCN1C(=O)OCc1ccccc1 (stereo not given)	84.5	93.5% (inactive)	84.5% (inactive)	111% (inactive)	87.6% (inactive)	2.29% (inactive)	85.3	87.6	-1.71% (inactive)	-10% (inactive)
CC1CN(S(=O)(=O)c2cccc(C(=O)OCc3cc(=O)oc4cc(O)ccc34)c2)CC(C)O1 (stereo not given)	80.5	87% (inactive)	80.5% (inactive)	61.1% (inactive)	78.2% (inactive)	16.1% (inactive)	62.1	78.2	-6% (inactive)	-4.43% (inactive)
Cc1ccc(NC(=O)CSc2nnc(NC(=O)CN3CCOCC3)s2)cc1	102	82% (inactive)	102% (inactive)	98% (inactive)	94.1% (inactive)	9.71% (inactive)	84.4	94.1	-5.33% (inactive)	-2.46% (inactive)
N#Cc1c(NC(=O)CSc2nc(N)cc(=O)[nH]2)sc2c1CCCCCC2	104	90% (inactive)	104% (inactive)	59.9% (inactive)	91.5% (inactive)	5.43% (inactive)	86.1	91.5	-0.66% (inactive)	-10% (inactive)
CN(C)CCCN1C(=O)c2oc3ccccc3c(=O)c2C1c1cccs1 (stereo not given)	110	93.5% (inactive)	110% (inactive)	99% (inactive)	86.1% (inactive)	5.31% (inactive)	80.8	86.1	-1.95% (inactive)	1.67% (inactive)
O=C(c1ccccc1)c1coc2ccc(O)c(CN3CCOCC3)c12	78.5	75.5% (inactive)	78.5% (inactive)	115% (inactive)	88.5% (inactive)	-9.25% (inactive)	97.8	88.5	-3.42% (inactive)	5.9% (inactive)
CCc1ccc(NC(=O)C2CC(=O)N(C(C)C)C2)cc1 (stereo not given)	111	104% (inactive)	111% (inactive)	100% (inactive)	90.8% (inactive)	-3.8% (inactive)	94.6	90.8	-4.13% (inactive)	-2.46% (inactive)
O=C(CSc1nnc(-c2ccccc2Cl)n1Cc1ccco1)Nc1ccc2c(c1)OCCO2	83.5	80% (inactive)	83.5% (inactive)	93.9% (inactive)	77.7% (inactive)	-12.8% (inactive)	90.5	77.7	-3.07% (inactive)	-4.75% (inactive)
CN1C(=S)SC(C)(NO)C1(C)C (stereo not given)	90	95.5% (inactive)	90% (inactive)	97% (inactive)	104% (inactive)	5.95% (inactive)	98.4	104	-0.27% (inactive)	-9.52% (inactive)
COC(=O)CCC(=O)Nc1cccc(Cl)c1	118	87% (inactive)	118% (inactive)	90.1% (inactive)	85.4% (inactive)	-5.69% (inactive)	91.1	85.4	-0.65% (inactive)	-2.54% (inactive)
COC(=O)C1=CN(C(C)C)C=C(C(=O)OC)C1c1cc2c(cc1Br)OCO2	92.5	87.5% (inactive)	92.5% (inactive)	74% (inactive)	85.4% (inactive)	9.5% (inactive)	75.9	85.4	-1.47% (inactive)	-4.29% (inactive)

Compound	viability [1] [%]	Her2 level [2]	viability [3]	viability [4]	viability [5]	differential viability (reversal) ([6]; H69AR cells + 2 uM doxorubicin)	viability [6, 9] [%]	viability [6, 10] [%]	inhibition [7]	inhibition [8]
CCCCOC(=O)CNc1nnc(SCC(=O)OCC)[nH]c1=O	114	87% (inactive)	114% (inactive)	74.8% (inactive)	98.6% (inactive)	11.7% (inactive)	86.9	98.6	-0.91% (inactive)	-3.81% (inactive)
O=C(OCC#CCSc1nc2ccccc2s1)c1ccco1	88	90.5% (inactive)	88% (inactive)	74.7% (inactive)	81.8% (inactive)	1.8% (inactive)	80	81.8	-2.34% (inactive)	-10.8% (inactive)
Cc1cc2oc(=O)cc(C)c2c(=O)o1	101	136% (inactive)	101% (inactive)	94.8% (inactive)	108% (inactive)	11.2% (inactive)	96.6	108	2.5% (inactive)	-3.83% (inactive)
CC(=O)N1CCN=C1SCc1c(F)cccc1Cl	102	105% (inactive)	102% (inactive)	73.1% (inactive)	78.8% (inactive)	-5.06% (inactive)	83.8	78.8	3.85% (inactive)	-1% (inactive)
COc1cc(NC(=O)Cc2cccs2)ccc1-n1cnnn1	97	95.5% (inactive)	97% (inactive)	97% (inactive)	102% (inactive)	7.88% (inactive)	94.4	102	-6.13% (inactive)	1.29% (inactive)
COc1ccc(NC(=O)CC2Oc3ccccc3NC2=O)cc1 (stereo not given)	87.5	90% (inactive)	87.5% (inactive)	96.2% (inactive)	97.6% (inactive)	0.535% (inactive)	97.1	97.6	0.27% (inactive)	-4.75% (inactive)
COCCCNC(=O)C1CCCN(C(=O)Nc2ccc(OC)cc2)C1 (stereo not given)	98	89% (inactive)	98% (inactive)	100% (inactive)	90.4% (inactive)	6.8% (inactive)	83.6	90.4	-7.03% (inactive)	1.83% (inactive)
O=C(OC1CCOC1=O)c1ccc2ccccc2n1 (stereo not given)	98.5	85% (inactive)	98.5% (inactive)	101% (inactive)	102% (inactive)	9.04% (inactive)	93.4	102	-6.93% (inactive)	1.75% (inactive)
Cc1cc(NS(=O)(=O)c2ccccc2)n(-c2ccccc2)n1	106	95.5% (inactive)	106% (inactive)	85.2% (inactive)	96.2% (inactive)	-2.34% (inactive)	98.6	96.2	-4.13% (inactive)	2.1% (inactive)
COc1cccc(-n2c(C)nc3c(cnn3-c3ccc(C)cc3)c2=O)c1	86	102% (inactive)	86% (inactive)	79.6% (inactive)	90.4% (inactive)	-12% (inactive)	102	90.4	0.66% (inactive)	-10.5% (inactive)
CCOC(=O)N1CCN(c2c(NCC3CCN(Cc4cccc(C)c4)CC3)c(=O)c2=O)CC1	102	89.5% (inactive)	102% (inactive)	81.7% (inactive)	107% (inactive)	15% (inactive)	92.2	107	-2% (inactive)	2.95% (inactive)
Cc1ccc(-c2cn3nc(C)c(C)nc3n2)cc1	106	94% (inactive)	106% (inactive)	75.4% (inactive)	85.5% (inactive)	4% (inactive)	81.5	85.5	-4.93% (inactive)	0% (inactive)
CCN(CCCNC(=O)C1CCCN(S(=O)(=O)c2cnc[nH]2)C1)c1ccccc1 (stereo not given)	94	93% (inactive)	94% (inactive)	104% (inactive)	94.8% (inactive)	6.6% (inactive)	88.2	94.8	-1.87% (inactive)	-1.64% (inactive)
COc1cc(OC)c(OC)cc1CN(C)CCc1ccccn1	104	107% (inactive)	104% (inactive)	96.7% (inactive)	86.9% (inactive)	-4.87% (inactive)	91.8	86.9	-1.79% (inactive)	7% (inactive)
Cc1ccc(NC(=O)CSc2nnc(CSc3nc(C)cc(C)n3)n2Cc2ccco2)c(C)c1	88	96% (inactive)	88% (inactive)	96.9% (inactive)	80.8% (inactive)	16.1% (inactive)	64.7	80.8	0.8% (inactive)	-6.72% (inactive)
O=c1c2cc(N3CCOCC3)ccc2[nH]c(=S)n1CCCN1CCCCC1	83.5	93.5% (inactive)	83.5% (inactive)	84.9% (inactive)	95.9% (inactive)	4.74% (inactive)	91.2	95.9	-4.59% (inactive)	-8.36% (inactive)
